# Source: ChEMBL document CHEMBL5143731, “N-Acylamino Saccharin as an Emerging Cysteine-Directed Covalent Warhead and Its Application in the Identification of Novel FBPase Inhibitors toward Glucose Reduction” (J Med Chem, 2022)
# Legend:
# [1] = target: T1, Tyrosine-protein kinase JAK3 (Homo sapiens) (UniProt P52333); experiment: Inhibition of JAK3 (unknown origin) at 300 uM measured after 40 mins in presence of ATP by luminescence assay relative to control
# T1 sequence (whole entry): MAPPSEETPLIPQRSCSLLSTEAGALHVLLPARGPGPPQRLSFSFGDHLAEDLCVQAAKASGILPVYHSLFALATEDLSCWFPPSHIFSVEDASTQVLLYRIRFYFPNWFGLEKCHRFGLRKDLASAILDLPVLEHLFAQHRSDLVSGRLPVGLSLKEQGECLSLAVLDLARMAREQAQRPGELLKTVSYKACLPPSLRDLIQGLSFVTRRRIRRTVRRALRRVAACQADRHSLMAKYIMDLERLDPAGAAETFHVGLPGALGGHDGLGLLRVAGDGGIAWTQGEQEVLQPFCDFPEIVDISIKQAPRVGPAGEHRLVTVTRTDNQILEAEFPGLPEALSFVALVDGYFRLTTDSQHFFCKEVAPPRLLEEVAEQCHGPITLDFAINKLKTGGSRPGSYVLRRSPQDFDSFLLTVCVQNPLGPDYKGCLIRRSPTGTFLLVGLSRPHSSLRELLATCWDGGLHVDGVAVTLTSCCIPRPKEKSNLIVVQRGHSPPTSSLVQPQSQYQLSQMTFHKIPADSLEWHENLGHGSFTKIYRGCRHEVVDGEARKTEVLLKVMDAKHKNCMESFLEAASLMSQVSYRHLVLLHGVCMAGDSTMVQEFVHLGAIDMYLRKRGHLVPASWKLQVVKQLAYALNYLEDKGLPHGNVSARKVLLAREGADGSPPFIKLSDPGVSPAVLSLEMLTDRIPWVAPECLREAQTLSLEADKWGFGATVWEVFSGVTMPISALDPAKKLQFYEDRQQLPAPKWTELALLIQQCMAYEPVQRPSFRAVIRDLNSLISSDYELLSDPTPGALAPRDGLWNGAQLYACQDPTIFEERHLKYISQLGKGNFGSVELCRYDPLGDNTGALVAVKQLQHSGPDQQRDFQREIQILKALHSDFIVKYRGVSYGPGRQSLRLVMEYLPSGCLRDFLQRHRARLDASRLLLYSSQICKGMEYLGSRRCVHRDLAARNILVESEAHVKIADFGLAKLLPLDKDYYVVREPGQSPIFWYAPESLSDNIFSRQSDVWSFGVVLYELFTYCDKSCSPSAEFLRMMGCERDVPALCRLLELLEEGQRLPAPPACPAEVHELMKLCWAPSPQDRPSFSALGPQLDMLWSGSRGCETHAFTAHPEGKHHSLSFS
# In short: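 Kinase reaction (50 μL): 40 mM Tris pH 7.4, 10 mM MgCl2, 0.1 mg/mL BSA, 1 mM DTT, 10 μM ATP, kinase and substrate, with 1% final DMSO. Run 40 min at 30 °C. Residual ATP read by Kinase-Glo Plus luminescence, inversely related to kinase activity.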
# [2] = Half life of the compound in buffer; assay type: physicochemical
# In short: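 Electrophile (20 μmol) incubated at 37 °C either in pH 7.4 buffer, or in DMSO-d6/D2O (5:1), with or without glutathione. Decay followed by 1H NMR kinetics. First-order rate constant kpseudo-1st taken from ln[electrophile] versus time; t1/2 = 0.693/(60×k), in min.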
# Homo sapiens [3] = organism: Homo sapiens; experiment: Selectivity ratio of IC50 for human FBPase to IC50 for recombinant ALDOB (unknown origin)
# In short: (§1)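 Aldolase (ALDOA/B/C) IC50 by NADH-coupled assay: enzyme plus serial compound dilutions, 0.41 mM NADH and TPI in 0.1 M Tris pH 7.4/0.2 M K-acetate, 3 min at 37 °C. Started with FBP and […], A340 read every 30 s for 6 min. Ratios against the FBPase IC50 from malachite green phosphate assay (620 nm).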
# Homo sapiens [4] = organism: Homo sapiens; experiment: Selectivity ratio of IC50 for human FBPase to IC50 for recombinant ALDOC (unknown origin); in short: as §1
# Mus musculus [5] = experiment: Hypoglycemic activity in 12 hrs fasted ICR mouse assessed as reduction in blood glucose AUC (0 to 6 hrs) at 10 mg/kg, ip measured after 6 hrs; assay type: functional; parameters: scale not given: the % may be the effect or the level left
# In short: (§2)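 Male ICR mice (n = 4 per group), fasted 12 h with food withheld throughout. Single ip dose in 10% ricinus oil in water; vehicle and metformin 250 mg/kg as controls. Tail-vein glucose by glucometer at 0, 1, 2, 4 and 6 h; AUC over 0−6 h calculated.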
# Mus musculus [6] = experiment: Hypoglycemic activity in 12 hrs fasted ICR mouse assessed as reduction in blood glucose AUC (0 to 6 hrs) at 30 mg/kg, ip measured after 6 hrs; assay type: functional; parameters: scale not given: the % may be the effect or the level left; in short: as §2
structure (smiles),measurement,setting,value
O=C(NCc1ccccc1)N1C(=O)c2ccccc2S1(=O)=O,inhibition,[1],< 50%
same,half-life,[2],> 167 h
same,Ratio IC50,Homo sapiens [3],> 25
same,Ratio IC50,Homo sapiens [4],> 25
same,Activity,Mus musculus [5],15.3%
same,Activity,Mus musculus [6],42.4%
